19 compounds from ChEMBL document CHEMBL1137277, “Synthesis of highly substituted dibenzo[b,f]azocines and their evaluation as protein kinase inhibitors” (Bioorg Med Chem Lett, 2006) can be followed below.

Active and inactive are the calls of the source. The rule behind the calls is not given here.

The target in test [1] is T1, cAMP-dependent protein kinase (PKA) (Homo sapiens, UniProt P22694+P17612+P22612). In words: Inhibition of PKA-mediated phosphorylation of kemptide at 100 uM. It counts as protein assay. The method in brief:
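PKA (41 µg/ml) with kemptide (10 µM) and compound at 100 µM in 40 mM Tris pH 7.5, 20 mM MgCl2, 0.1 mg/ml BSA; equilibrated 1 h. ATP added (1 µM); after 10 min, remaining ATP read by Kinase-Glo Plus luminescence. DMSO and no-kinase controls; means of two replicates.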

The target in test [2] is Protein kinase C (PKC) (Homo sapiens) (UniProt O94806+P41743+P17252+P05129+Q05655+P05771+Q05513+Q02156+P24723+Q15139+Q04759). The test can be described thus: Inhibition of PKC-mediated phosphorylation of neurogranin at 100 uM. It counts as protein assay. The method in brief: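 PKC (0.33 µg/ml), neurogranin (20 µM), compound 100 µM in 20 mM Tris pH 7.5, 10 mM MgCl2, 0.1 mg/ml BSA, 250 µM EGTA, 400 µM CaCl2 plus lipid activator (phosphatidylserine, […], CaCl2); 1 h equilibration. DMSO and no-kinase controls; duplicate means.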

Test [3] concerns the target T1, cAMP-dependent protein kinase (PKA). In words: Inhibition of PKA-mediated phosphorylation of kemptide.

With `CCc1cccc2c1CNc1c(cccc1CCc1ccccc1)/C=C\2COc1cccc(OC)c1`, the outcome in test [1] and in test [2] was inactive.
For `CCc1cccc2c1CNc1c(cccc1CCc1ccccc1)/C=C\2COc1ccccc1C(=O)OC`, the result in test [1] and in test [2] was inactive.
Turning to `CCc1cccc2c1CNc1c(cccc1CCc1ccccc1)/C=C\2COc1ccc(OC)cc1`, the result in test [1] and in test [2] was inactive.
For the compound `CCc1cccc2c1CNc1c(cccc1CCc1ccccc1)/C=C\2COc1cccc([N+](=O)[O-])c1`, the outcome in test [1] and in test [2] was inactive.
As usually defined, the IC50 is the concentration that gives 50% inhibition. In the case of `CCc1cccc2c1CNc1c(cccc1CCc1ccccc1)/C=C\2COc1ccccc1NC(C)=O`, the IC50 in test [3] was determined as 122 µM. Moreover, the outcome in test [2] was inactive.
With `CCc1cccc2c1CNc1c(cccc1CCc1ccccc1)/C=C\2COc1ccccc1`, the result in test [1] and in test [2] was inactive.
For the compound `CCc1cccc2c1CNc1c(cccc1CCc1ccccc1)/C=C\2COc1ccccc1C(F)(F)F`, the outcome in test [1] and in test [2] was inactive.
For the compound `CCc1cccc2c1CNc1c(cccc1CCc1ccccc1)/C=C\2COc1cccc(C(F)(F)F)c1`, the outcome in test [1] and in test [2] was inactive.
Take `CCc1cccc2c1CNc1c(cccc1CCc1ccccc1)/C=C\2COc1ccccc1[N+](=O)[O-]`: the outcome in test [1] and in test [2] was inactive.
As to `CCc1cccc2c1CNc1c(cccc1CCc1ccccc1)/C=C\2COc1ccc([N+](=O)[O-])cc1`, the outcome in test [1] and in test [2] was inactive.
In the case of `CCc1cccc2c1CNc1c(cccc1CCc1ccccc1)/C=C\2COc1ccccc1Cl`, the result in test [1] and in test [2] was inactive.
For the compound `CCc1cccc2c1CNc1c(cccc1CCc1ccccc1)/C=C\2COc1ccc(F)cc1`, the outcome in test [1] and in test [2] was inactive.
On to `CCc1cccc2c1CNc1c(cccc1CCc1ccccc1)/C=C\2COc1cccc(C(=O)OC)c1`, for which the outcome in test [1] and in test [2] was inactive.
With `CCc1cccc2c1CNc1c(cccc1CCc1ccccc1)/C=C\2COc1cccc(Cl)c1`, the result in test [1] and in test [2] was inactive.
As to `CCc1cccc2c1CNc1c(cccc1CCc1ccccc1)/C=C\2COc1ccccc1OC`, the result in test [1] and in test [2] was inactive.
Turning to `CCc1cccc2c1CNc1c(cccc1CCc1ccccc1)/C=C\2COc1ccccc1F`, the result in test [1] and in test [2] was inactive.
In the case of `CCc1cccc2c1CNc1c(cccc1CCc1ccccc1)/C=C\2COc1cccc(F)c1`, the result in test [1] and in test [2] was inactive.
As for `CCc1cccc2c1CNc1c(cccc1CCc1ccccc1)/C=C\2COc1ccc(C(=O)OC)cc1`, the outcome in test [1] and in test [2] was inactive.
For `CCc1cccc2c1CNc1c(cccc1CCc1ccccc1)/C=C\2COc1ccc(Cl)cc1`, the outcome in test [1] and in test [2] was inactive.
